Compound activity (PubChem BioAssay)
PLAP act = PLAP enzyme activators, biochemical, luminescence, HTS; activation fold at 20 µM; purified PLAP enzyme, luminescent substrate read-out; hits give high values; actives 1.2% (n = 96,000); Alkaline phosphatase, placental type (Homo sapiens), P05187; in the data active = activation fold above about 2
Target sequence (P05187 whole entry, looked up): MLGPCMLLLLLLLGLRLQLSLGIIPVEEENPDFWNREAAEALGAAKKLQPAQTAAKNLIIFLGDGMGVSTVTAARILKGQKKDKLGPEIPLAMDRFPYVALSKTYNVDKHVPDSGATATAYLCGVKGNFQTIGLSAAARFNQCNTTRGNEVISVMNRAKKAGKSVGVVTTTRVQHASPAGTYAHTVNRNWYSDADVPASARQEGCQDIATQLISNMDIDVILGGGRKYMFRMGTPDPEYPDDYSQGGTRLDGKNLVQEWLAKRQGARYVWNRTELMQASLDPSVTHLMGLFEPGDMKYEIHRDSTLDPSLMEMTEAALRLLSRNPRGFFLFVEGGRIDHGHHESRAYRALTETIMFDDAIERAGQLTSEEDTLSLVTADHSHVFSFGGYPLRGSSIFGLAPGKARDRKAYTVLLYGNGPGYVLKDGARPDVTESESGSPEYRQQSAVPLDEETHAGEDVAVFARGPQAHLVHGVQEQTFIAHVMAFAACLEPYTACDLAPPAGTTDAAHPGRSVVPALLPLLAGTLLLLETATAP
PostGolgi yeast = phenotypic screen on post-Golgi transport, primary screen | post-Golgi transport phenotypic cell assay | inhibition, % at 10 µM | actives 0.9% (n = 98,000);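 also: yeast cells grown in 1536-well plates; yeast grown about 18 h at 30C before absorbance read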
E coli WT exp = growth inhibitors of wild-type E. coli, primary screen, strain BW25113, expanded library, OD600 | OD600 absorbance | growth inhibition, % at 100 µM | actives 0.15% (n = 98,000) | AID 710, 2007;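 active = growth inhibition above about 50% at one test dose, limit read from the data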;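 also: growth measured after 20 h incubation at 37 °C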
PostGolgi ctrl = growth inhibition of yeast control strain, primary screen, counter-screen for post-Golgi transport modulator project; AID 738, 2007; actives 5% (n = 98,000); efflux-deficient yeast background strain, growth absorbance A615, 16 h; inhibition, % at 10 µM
Ecoli tolC = growth inhibitors of E. coli tolC mutant, primary screen, strain BW25113 ΔtolC::kan, 384-well; OD615; AID 573, 2007; growth inhibition, % at 10 µM (by protocol); actives 2.2% (n = 65,000);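 active = growth inhibition at or above a cutoff equal to the mean over every tested compound plus 3 SD, cut at about 60% in these data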;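 also: growth measured after 20 h incubation at 37 °C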
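Test system: E. coli BW25113 ΔtolC::kan bacteria; incubation: 37 °C, 20 h exposure; medium: LB broth supplemented with 50 µg/mL kanamycin; read-out basis: percent growth inhibition; signal: A615 absorbance measurement; compound: 10 µM final, single dose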
HePTP inhibitor = inhibitors of human HePTP phosphatase, primary screen, biochemical, absorbance, leukemia target; Tyrosine-protein phosphatase non-receptor type 7 (Homo sapiens), P35236; recombinant HePTP phosphatase activity, OD absorbance; inhibition, % at 20 µM; actives 0.64% (n = 110,000); AID 521, 2006; in the data active = inhibition above about 50%;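 also: plate controls were vehicle for no effect and reference inhibitor for full effect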
The depositor's hits bear a star; · = not tested or not shown. Most compounds without a hit are left out; they make up all but 5.4% or so of the library. Rule as the data show it, unless noted: active = inhibition above about 30%; inactive = the rest.

SMILES	PLAP act	PostGolgi yeast	E coli WT exp	PostGolgi ctrl	Ecoli tolC	HePTP inhibitor
O=C(Nc1ncc(Br)s1)C(Cc1ccccc1)n1cccc1 (stereo unspecified)	1.4	87*	12	89*	96*	1
COC(=O)c1cn[nH]c1NC(=S)Nc1ccc(C)cc1Cl	1.1	1	-7	3	·	·
O=C(CCSc1nnc2scc(-c3ccccc3)n12)Nc1nc(-c2ccccc2)ns1	1	4	-7	-5	65*	-10
O=C(Nc1cccc(C(F)(F)F)c1)c1ccccc1C(F)(F)F	·	·	·	·	·	-6
N#CC(c1ccc(O)cc1)N1CCCCC1 (stereo unspecified)	0.9	4	5	6	·	-1
CCCCn1nc(NC(=O)c2cccs2)c2cc3cc(OC)ccc3nc21	1.5	2	-13	17	63*	8
Cc1ccccc1NC1CC(C)N(C(=O)c2ccccc2)c2c(C)cccc21 (stereo unspecified)	·	·	·	·	·	103*
COc1cc(C)nc2nc(SCc3ccccc3)nn12	0.9	4	3	4	·	·
Oc1ccc2ccccc2c1/C=N/Nc1nnc(-c2ncc[nH]2)c2ccccc12	1.4	9	9	39*	·	·
Cc1ccc(C(=O)CC2(O)C(=O)N(CCc3ccccc3)c3ccc(Br)cc32)o1 (stereo unspecified)	1.5	31*	-6	19	33	8
O=C(c1nn2c(C(F)(F)F)cc(-c3cccs3)nc2c1Br)N1CCN(c2ccc(F)cc2)CC1	·	·	·	·	·	8
O=C1/C(=C\c2ccc(-c3ccccc3[N+](=O)[O-])o2)SC(=S)N1C1CCS(=O)(=O)C1 (stereo unspecified)	·	·	·	·	·	16
COc1cccc(-c2cc(C(=O)Nn3cnnc3)c3ccccc3n2)c1	1.4	0	9	5	-1	8
CCCCCC/C(C)=C1/SC(=S)NC1=O	1.2	-3	14	55*	·	·
CCCc1cc(NCCCCO)n2c(nc3ccccc32)c1C#N	1.1	35*	1	2	-5	10
COc1ccc(C2C(C(C)=O)=C(O)C(=O)N2c2ccccn2)cc1 (stereo unspecified)	·	·	·	·	·	8
Cc1ccc(-c2noc(CN3CCOCC3)n2)cc1	1.1	12	6	2	·	·
O=C(c1cccs1)N1CCN(c2cc(N3CCCC3)c(F)cc2[N+](=O)[O-])CC1	·	·	·	·	·	1
CC(=O)OC1COC(N2CCc3cc([N+](=O)[O-])ccc32)C(OC(C)=O)C1OC(C)=O (stereo unspecified)	1	4	-3	2	·	·
Cc1ccccc1C(C(=O)NCc1ccco1)N(CC1CCCO1)C(=O)Cn1nnc2ccccc21 (stereo unspecified)	1.4	-4	-10	-2	12	3
Cn1c(=O)c2ccccc2n(Cc2ccccc2F)c1=O	1	·	·	·	5	0
CSc1ccccc1NC(=O)CN(C1CCCCC1)S(C)(=O)=O	2*	0	2	4	·	·
COc1ccc(OC)c(C2=Nn3c(nnc3-c3cc(OC)c(OC)c(OC)c3)SC2)c1	1.4	9	-1	24	14	5
CC(=O)c1ccc(NC(=O)C2CCCN2S(=O)(=O)c2cccc3cccnc23)cc1 (stereo unspecified)	1	5	6	31*	2	4
CCCCCn1c(Sc2nc3ccccc3s2)nc2c1c(=O)[nH]c(=O)n2C	1.5	1	-7	35*	24	6
SMILES	PLAP act	PostGolgi yeast	E coli WT exp	PostGolgi ctrl	Ecoli tolC	HePTP inhibitor
CC(=O)c1c(C(C)=O)c(C)n(NC(=O)c2ccccc2Cl)c1C	1	-3	5	7	·	·
CC1CCN(c2nc(-c3ccncc3)nc3ccccc23)CC1	1	105*	2	95*	37	1
CCc1nc(SCC(=O)N2CCC(Cc3ccccc3)CC2)c2c(=O)n(C)c(=O)n(C)c2n1	1.2	19	-6	40*	·	·
CCOc1ccc(C(=O)Nc2c(C)cccc2C)cc1Br	·	·	·	·	·	-2
Cc1cc(C)cc(CC2CC(=O)N(c3ccc(Cl)cn3)C2=O)c1 (stereo unspecified)	1.3	-6	4	6	·	·
O=C(c1ccc(F)cc1)C(CN1CCOCC1)c1ccccc1 (stereo unspecified)	1	15	28	55*	22	-2
Cc1cc(C(=O)NC2CCCC2)on1	·	7	3	2	-8	3
Cc1nn(C(C)C(=O)N2CCCCC2)c(=O)c2c1sc1ccccc12 (stereo unspecified)	1	11	-1	23	-2	-3
Cc1ccccc1-n1c(SC/C(O)=C(\C#N)c2nc3ccccc3[nH]2)nnc1-c1ccncc1	1.8	-2	0	-1	-11	5
O=S(=O)(Nc1nnc(-c2ccccc2)s1)c1ccc(Cl)cc1	1.1	19	5	10	87*	-2
CCn1c(Cc2ccc(OC)cc2)nnc1SCC(=O)NC1CCCCC1	0.9	7	-4	31*	-4	11
COc1ccc(-n2nnnc2C(Cl)(Cl)c2nnnn2-c2ccc(OC)cc2)cc1	·	·	·	·	·	1
COc1cccc(NC(=O)c2ocnc2C)c1	1	4	-2	13	-19	2
Cc1ccc(C(=O)c2c(NC(=O)c3cccnc3)sc3c2CCCC3)cc1	1.1	-10	-16	33*	·	·
N#CC(C#N)=Cc1ccc(-c2ccc3c(c2)COC3=O)o1	·	·	·	·	·	11
CC1CCN(C(=O)CSc2nc3ccccc3c(=O)n2Cc2ccc3c(c2)OCO3)CC1	1.4	-6	-18	43*	·	·
CCOc1ccccc1OCCCOc1ccc([N+](=O)[O-])cc1Cl	·	6	4	38*	·	·
CCOc1ccccc1N1CCN(C(=O)c2cc3c(s2)CCC3)CC1	1.4	17	4	40*	19	-2
C=CCN1C(=O)C2(/C(=C(\O)c3ccc4c(c3)OCCO4)C(=O)C(=O)N2CCCOC)c2ccccc21 (stereo unspecified)	1.8	-10	0	41*	-27	7
Cc1ccc2c(COC(=O)c3n[nH]c4ccccc34)cc(=O)oc2c1	1.2	-5	-1	20	5	3
Cc1nc2ccccc2c(=O)n1/N=C/c1c(O)ccc2oc3c(c12)CCCC3	1.8	-8	0	3	17	9
COc1ccc(Cn2nnnc2C(c2cccs2)N2CCOCC2)cc1 (stereo unspecified)	1.4	7	-9	7	-8	-8
CCCCOC(=O)CSC1=C(C#N)C(c2ccc3c(c2)OCO3)CC(=O)N1 (stereo unspecified)	1	·	-8	47*	9	1
CCC(C(=O)OC)n1cnc2c(cnn2-c2ccc(Cl)cc2)c1=O (stereo unspecified)	1	1	-2	41*	1	-1
CC(C)(C)C1CCC2(CC1)C(C#N)=C(SCC(=O)NC1CCCCC1)NC(=O)C2C#N (stereo unspecified)	1.3	2	2	24	75*	0
SMILES	PLAP act	PostGolgi yeast	E coli WT exp	PostGolgi ctrl	Ecoli tolC	HePTP inhibitor
O=C(Nc1ccccc1Cl)c1ccccc1Oc1ccc(C(F)(F)F)cc1[N+](=O)[O-]	1.3	-1	-18	54*	·	·
N#CC1=C(N)SC(N)=C(C#N)C1CCC1CCCCC1	1	-2	8	9	99*	-1
Cc1cc(C(F)(F)F)nn1CC(=O)NNC(=S)Nc1ccc(F)cc1	2.8*	2	0	5	·	·
Cc1cccc(NC(=O)c2cc(NC(=O)C3CCCCC3C(=O)O)ccc2N2CCCCC2)c1 (stereo unspecified)	·	-1	-1	23	76*	0
CC1Cc2ccccc2N1C(=O)CCNS(=O)(=O)c1ccc2c(c1)CCC(=O)N2 (stereo unspecified)	1.1	-6	-2	1	5	6
O=C1NCC(O)=C1C=NCc1ccc(Cl)cc1	·	·	·	·	·	1
Cc1oc2c(CN(C)C)c(O)ccc2c(=O)c1-c1ccc2ccccc2n1	1.2	-6	6	35*	-9	2
